# ATG4B inhibitor: ATG4B protease inhibitors, primary screen, biochemical, fluorescence, uHTS; Cysteine protease ATG4B (Homo sapiens), Q9Y4P1; ATG4B cleavage of LC3-PLA2, NBD-HPC fluorescence, 1 h; inhibition, % at 8.33 µM; 340,000 compounds, 0.51% hits; AID 504462, 2011; in the data active = inhibition above about 40%
# SMARCA2 act: SMARCA2 (BRM) function activators, primary screen, cell-based, luminescence, high throughput; activation, % at 9.1 µM; 370,000 compounds, 1% hits; MG213 cells, MMTV-luciferase reporter, dexamethasone, overnight; in the data active = activation above about 7.8%;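 also: 0% = vehicle wells and 100% = reference activator wells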
# MC4R ag barr: MC4R agonists recruiting beta-arrestin, primary screen, cell-based, luminescence, agonist arm of biased-ligand search | Melanocortin receptor 4 (Homo sapiens), P32245 | U2OS MC4R beta-arrestin complementation; percent of melanotan II response, DMSO zero | activation, % at 8.9 µM | 360,000 compounds, 0.98% hits;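 active = activation above a per-plate cutoff, the mean activation of sample wells on that plate plus 3 SD, cut at about 8% in these data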
# Target sequence (P32245 whole entry, looked up): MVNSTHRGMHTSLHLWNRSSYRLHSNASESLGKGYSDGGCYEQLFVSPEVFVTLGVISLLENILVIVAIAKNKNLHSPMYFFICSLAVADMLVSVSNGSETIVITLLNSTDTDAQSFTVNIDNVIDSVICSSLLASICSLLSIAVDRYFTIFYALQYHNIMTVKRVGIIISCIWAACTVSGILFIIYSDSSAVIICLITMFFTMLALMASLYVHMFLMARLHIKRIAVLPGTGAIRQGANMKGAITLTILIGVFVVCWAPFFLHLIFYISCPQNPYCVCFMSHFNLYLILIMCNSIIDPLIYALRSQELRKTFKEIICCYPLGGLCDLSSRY
# MC4R antagonist: MC4R antagonists of cAMP signaling, primary screen, cell-based, TR-FRET, antagonist arm of biased-ligand search. Melanocortin receptor 4 (Homo sapiens), P32245. MC4R-expressing cells, MTII-stimulated cAMP, LANCE TR-FRET. inhibition, % at 6.5 µM. 360,000 compounds, 0.48% hits. AID 540295, 2011;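 active = inhibition above its plate's cutoff, the mean of tested wells on that plate plus 3 SD, cut at about 29% in these data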;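 also: 0% = Melanotan II alone and 100% = Melanotan II plus saturating MCL0020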
#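 System: U2OS-MC4R stable cell line; Technique: Eu-cAMP/anti-cAMP TR-FRET, emission 671 nm; Repeats: single well per compound; Also added: Melanotan II; Dosing: one concentration, 6.5 µM nominal; Schedule: 30-min compound, 1-h challenge, 1-h detection, room temperature.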
# MPTP inh: mitochondrial permeability transition pore inhibitors, primary screen, biochemical, isolated mouse mitochondria, absorbance; Ca2+ swelling absorbance, 30 min; inhibition, % at 10 µM; 360,000 compounds, 1.4% hits; AID 602449, 2012;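 active = inhibition of 50% or more, scaled per plate between neutral and stimulator controls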;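 also: 0% = DMSO wells given calcium and 100% = 1 mM EGTA wells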
# SMARCA2 act conf: SMARCA2 (BRM) function activators, confirmation, cell-based, luminescence, triplicate | shares compounds with SMARCA2 act | MG213 cells, MMTV-luciferase with dexamethasone, overnight; MG213 cells expressing E1A, Rb sequestered; DMSO wells 0%, reference activator 100% | activation, % at 9.1 µM | 3,500 compounds, 30% hits;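 active = activation above its plate's cutoff, the mean activation of tested wells plus 3 SD, cut at about 7.9% in these data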
# VP16 Luc act: GAL4-VP16 luciferase reporter activation, counter-screen for SMARCA2 (BRM) activator project, cell-based, pG5luc, luminescence, high throughput. activation, % at 9.1 µM. HEK293 GAL4-VP16 pG5luc reporter; scaled: DMSO wells 0%, SAHA wells 100%. shares compounds with SMARCA2 act. 3,500 compounds, 41% hits;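 active = activation above the solvent-only control well mean plus 3 SD, averaged across control plates, cut at about 5.2% in these data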
# Starred values were filed as active, the others as inactive; . = not tested or not shown. Hits are enriched below; roughly 4.1% of the tested compounds scored in any of these assays.
SMILES,ATG4B inhibitor,SMARCA2 act,MC4R ag barr,MC4R antagonist,MPTP inh,SMARCA2 act conf,VP16 Luc act
O=C(NC1CC1)c1cccc(NC(=O)C2CCCCC2)c1,.,8.1*,-1,0,-1,0,1
COc1ccc(CCN2CC(C(=O)N(C)Cc3ccccc3OC)CCC2=O)cc1 (stereo unspecified),1,8.6*,-3,8,-1,-5,-1
COc1ccc(CCN(C)C(=O)CCc2nnc(-c3ccccc3)o2)cc1OC,-9,11*,0,3,2,13*,7.3*
CC(C)(C)NC(=O)CSc1nnc(NC(=O)c2ccccc2Cl)s1,3,0,0,-2,-2,.,.
CC(=O)Nc1ccc2nc(NC(=O)c3cccnc3)sc2c1,-5,11*,-1,4,-1,10*,4
COC(=O)C1=C(C)N(C)C(=NCc2ccc3c(c2)OCO3)NC1c1ccc(C(F)(F)F)cc1 (stereo unspecified),.,-3,.,.,.,.,.
O=C(Nc1sc2c(c1C(=O)NCc1ccco1)CCCC2)c1ccc2c(c1)OCO2,30,8.9*,-2,11,1,4,8.3*
CCc1ccc(S(=O)(=O)/N=C2\C=C(NS(=O)(=O)c3ccccc3)C(=O)c3ccccc32)cc1,-1,-3,2,1,13,.,.
Cc1[nH]c(C)c(S(=O)(=O)Nc2ccc(F)cc2Cl)c1C(=O)N1CCCC1,-1,9.0*,-1,14,-1,-5,-1
O=C(CNC(=O)c1ccccc1)c1ccccc1,-8,7,0,2,-2,.,.
O=C(CN1CCN(c2nc(-c3ccccc3)cs2)CC1)NNC(=O)c1ccc(Br)cc1,-7,-1,8,6,0,.,.
CCOC(=O)CNC(=S)N1CCn2c(nc3ccccc32)C1,2,9.8*,0,8,-1,-2,0
COc1cc(C(=O)NCC(=O)NCCCSc2ccccc2)cc(OC)c1OC,-9,8.0*,-3,7,0,0,0
CCc1ccc(CCNC(=O)OCCCN2CCC3(CCC(C)CC3)C2=O)cc1 (stereo unspecified),.,-5,.,.,.,.,.
N/C(=N\OC(=O)c1cccc(Br)c1)c1ccncc1,0,8.0*,1,3,-1,7,7.4*
COc1cccc(C2N=C(c3ccccc3C)NO2)c1OC (stereo unspecified),6,8.0*,1,-3,-1,4,3
C(=N\Nc1ccccc1)/c1nc2ccccc2s1,-8,10*,1,-6,8,6,9.0*
Cc1c(F)cccc1NS(=O)(=O)c1ccccc1C#N,1,9.2*,-2,0,0,-3,0
COc1cc(CNc2ncnc3c2ncn3[C@H]2CN(Cc3ccncc3)C[C@@H](CO)O2)cc(OC)c1OC,.,-1,-2,6,0,.,.
Cc1nn(-c2ccccc2)c2sc(C(=O)NCCc3ccccc3)cc12,.,-4,.,.,.,.,.
Cn1cccc1CC(=O)NNC(=S)Nc1ccc(Cl)cc1,-2,-1,-2,1,3,.,.
CN(CC(=O)Nc1ccccc1Cl)C(=O)COC(=O)c1nc(Cl)c(Cl)c(Cl)c1Cl,-4,22*,-6,20,1,8.2*,1
CC(C)(C)N(NC(=O)Nc1cccc(F)c1)C(=O)c1ccccc1Cl,.,-4,.,.,.,.,.
CN(C)c1ccc(/C=C/C(=O)c2ccc3c(c2)OCO3)cc1,-7,8.0*,0,0,2,1,3
O=C(Nc1nc2ccsc2c(=O)s1)c1ccc(Cl)cc1,-6,14*,0,5,3,10*,9.1*
SMILES,ATG4B inhibitor,SMARCA2 act,MC4R ag barr,MC4R antagonist,MPTP inh,SMARCA2 act conf,VP16 Luc act
CN(C)CCNc1ccc(CO)c2sc3ccc(O)cc3c(=O)c12,-1,14*,-1,-19,1,5,11*
Cc1ccc(NC(=O)Nc2ccc3c(c2)OCO3)nc1,-2,6,0,-7,0,.,.
Cc1nc(N2CCCCC2C)c2nnn(Cc3ccccc3)c2n1 (stereo unspecified),.,1,.,.,.,.,.
Cc1cc(C)n(C(=O)c2ccc(C)o2)n1,-16,8.7*,-1,-2,0,0,0
O=C1C(c2ccccc2)c2ccccc2N1Cc1ccccc1 (stereo unspecified),7,-4,1,-3,-1,.,.
CN(C)c1ccc(N=Nc2cccc3ccoc23)cc1,8,9.8*,-1,-2,1,8,11*
Cn1c(-c2nnn(-c3ccc(F)cc3)n2)cc2ccccc21,.,8.8*,.,.,.,6,8.4*
CN1CCCCC(NC(=O)C23CC4CC(CC(C4)C2)C3)C1=O (stereo unspecified),.,-3,.,.,.,.,.
COc1ccc(S(=O)(=O)NCc2ccc(C(=O)NCCN(C)Cc3ccccc3)cc2)cc1,.,-6,2,10,-1,.,.
CCNC(=O)/C(C#N)=C/c1c(N2CCCCCC2)nc2c(C)cccn2c1=O,0,-2,-2,14,0,.,.
COc1ccc(Nc2nc(N)c3ccccc3n2)c(OC)c1,-2,11*,0,-9,0,9.0*,7.5*
c1ccc(-c2nc(-c3ccc(-c4ccon4)s3)no2)cc1,-1,4,-1,8,1,.,.
COc1ccc(-c2ncn(CCc3ccccc3OC)c2CC(C)C)cc1,.,-9,.,.,.,.,.
C=CCN1C(=O)/C(=C/c2ccc(OC)cc2)S/C1=N/c1nccs1,7,10*,0,2,2,-1,1
CCCCCN1CCCCC(NC(=O)c2ccccc2OC)C1=O (stereo unspecified),.,1,.,.,.,.,.
CCOC(=O)c1ccc2nc(NC(=O)C(C)C)sc2c1,-13,10*,-2,-1,-2,8,4
Cc1cc(C)cc(C(=O)OCCCN(C)C2CN(Cc3cn(Cc4ccccc4C(F)(F)F)nn3)S(=O)(=O)C2)c1 (stereo unspecified),.,-1,.,.,.,.,.
Cc1ccc(NC(=O)Nc2cnccn2)cc1,2,10.0*,-1,1,1,4,4

# High-throughput results (PubChem BioAssay)
